# STEP block: blocks human striatal-enriched tyrosine phosphatase; P54829; recombinant STEP, OMFP fluorogenic substrate, fluorescence; inhibition, % at 20 µM; 360,000 compounds, 0.25% hits;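 active means inhibition at 20 µM, scaled per plate between control wells, above about 37%, limit read from the data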;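 further: 0% = DMSO with enzyme and substrate and 100% = substrate only without enzyme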
# Target sequence (P54829 whole entry, looked up): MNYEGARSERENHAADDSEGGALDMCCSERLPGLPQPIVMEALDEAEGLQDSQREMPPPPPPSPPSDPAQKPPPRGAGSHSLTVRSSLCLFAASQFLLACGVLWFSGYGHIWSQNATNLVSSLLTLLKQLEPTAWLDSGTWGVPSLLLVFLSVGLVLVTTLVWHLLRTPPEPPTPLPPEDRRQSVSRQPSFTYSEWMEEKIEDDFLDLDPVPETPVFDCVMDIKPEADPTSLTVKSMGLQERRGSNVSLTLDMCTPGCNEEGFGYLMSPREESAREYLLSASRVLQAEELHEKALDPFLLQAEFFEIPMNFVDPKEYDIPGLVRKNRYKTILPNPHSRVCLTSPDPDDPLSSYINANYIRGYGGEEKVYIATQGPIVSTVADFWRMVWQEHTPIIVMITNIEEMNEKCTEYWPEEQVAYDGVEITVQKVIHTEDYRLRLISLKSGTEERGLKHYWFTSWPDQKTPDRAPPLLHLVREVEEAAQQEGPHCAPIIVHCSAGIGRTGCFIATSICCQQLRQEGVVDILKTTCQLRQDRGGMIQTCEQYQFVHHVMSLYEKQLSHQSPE
#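 Assay system: isolated STEP enzyme / Timing: 20 min at room temperature, dark / Doses: 20 µM, 1% DMSO / Technique: fluorescence intensity, excitation 480 nm, emission 540 nm / Reagent: fluorogenic phosphatase substrate OMFP at 25 µM final / Measure: percent inhibition scaled to no-enzyme and uninhibited-enzyme controls, plate-pattern corrected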
# LMPTP inh: LMPTP (human) inhibition | P24666 | recombinant LMPTP-A, OMFP fluorogenic substrate, fluorescence intensity | inhibition, % at 20 µM | 360,000 compounds, 0.22% hits | AID 651560;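 active means compounds that cut the enzyme signal by at least half of the control window in the single-dose screen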;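 further: plate controls were DMSO wells with enzyme plus substrate for no effect and substrate without enzyme for full effect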
#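 Test system – LMPTP-A enzyme · Amount – LMPTP-A at 0.625 nM final in the reaction · Buffer or medium – Bis-Tris pH 6.0, DTT, detergent · Reagent – OMFP 400 µM · Doses – single 20 µM dose · Schedule – reaction 50 min, room temperature, dark · Detection – fluorescence intensity of OMFP turnover product · Evaluation – percent inhibition versus substrate-only and uninhibited controls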
# SUMO1 PPI mod: modulators of human SUMO1-mediated protein-protein interactions. P63165. SUMO1 binding to a labelled peptide, TR-FRET, 1 h. inhibition, % at 20 µM. 360,000 compounds, 0.33% hits; in the data active means inhibition above about 37%
# Scp-1 inhibitor: inhibitors of human Scp-1 phosphatase | Recombinant Scp1, phosphopeptide, malachite green phosphate absorbance | 340,000 compounds, 0.88% hits | Q9GZU7 | inhibition, % at 20 µM;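 active means inhibition above about 50% at 20 µM, limit read from the data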;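 further: plate controls were DMSO wells with enzyme for no effect and wells lacking enzyme for full effect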
#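 Times: enzyme reaction 45 min at room temperature, colour 5 min, stabilisation 30 min. Material: SCP-1 catalytic fragment, aa 76-261. Medium: Acidic Tris acetate buffer with magnesium and detergent. Signal: colorimetric free-phosphate detection, absorbance 630 nm. Read-out basis: % inhibition of SCP-1 phosphate liberation. Reagent: Phosphorylated 17-residue peptide substrate.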
# DNMT1 block: blocks human DNA methyltransferase DNMT1. inhibition (reported as % activation of signal), % at 10 µM. DNMT1 molecular beacon, Hinp1I cleavage, fluorescence. 360,000 compounds, 0.83% hits. AID 588458. P26358; in the data active means inhibition above about 50%
# NadD block: blocks S. aureus nicotinate mononucleotide adenylyltransferase | purified NadD enzyme, colorimetric absorbance read-out | inhibition, % at 20 µM | 360,000 compounds, 0.78% hits | AID 602399; in the data active means inhibition above about 26%
# NadD conf: confirmation of Staphylococcus aureus NadD inhibitors; 2,000 compounds, 13% hits; purified S. aureus NadD, colorimetric enzyme assay; inhibition, % at 20 µM; shares compounds with NadD block; in the data active means inhibition mostly above about 42%, no sharp cut-off; inactive means mostly below about 42%
# * = called active by the depositor; . = no result given. Hits are enriched below; roughly 2.3% of the tested compounds scored in any of these assays.
SMILES,STEP block,LMPTP inh,SUMO1 PPI mod,Scp-1 inhibitor,DNMT1 block,NadD block,NadD conf
O=C(OCc1cc(=O)n2cc(Br)ccc2n1)C1COc2ccccc2O1 (configuration not stated),-1,1,-24,16,6,0,.
CC(C)C[C@@H](CN1CCCC1CN1C(=S)NC[C@@H]1Cc1ccc(O)cc1)N1C[C@H](Cc2ccc(O)cc2)N(CC2CCCCCC2)C1=S (some centres not stated),-2,5,5,24,-25,55*,36
Cc1ccc(Cl)cc1N1CCN(C(=O)c2cc3c(=O)[nH]c4ccccc4c3n2C)CC1,2,1,1,-1,8,32*,11
Cc1ccc(CNC(=O)c2ccc(N3CCC4(CC3)CC(c3ccccc3)=NO4)c(NC(=O)c3ccc(Br)cc3)c2)cc1,6,2,5,-4,8,36*,13
COc1ccc(C2=NN(C(=O)c3ccco3)C(c3cccs3)C2)cc1OC (configuration not stated),1,-1,-13,.,4,-5,.
CCn1cc(C(=O)O)c(=O)c2cnc(N3CCN(C(=S)Nc4ccc(F)cc4)CC3)nc21,.,.,.,1,.,.,.
N#CC1=C(N)Oc2c(ccc3cccnc23)C1c1ccccc1 (configuration not stated),-3,6,-28,-17,1,8,.
Oc1ccc(Nc2nc(-c3cccs3)cs2)cc1,-1,-1,14,2,-34,33*,62*
Cc1cccc(C)c1Nc1nnc(SC/C(O)=C(\C#N)c2nc3ccccc3[nH]2)s1,2,1,20,1,-18,32*,69*
Cc1nc(-c2ccc3c(c2)CCC(=O)N3)cs1,-3,-1,-3,0,3,2,.
Cn1c(N)c(C(=O)COC(=O)c2cc(-c3ccccc3)nc3ccccc23)c(=O)n(Cc2ccccc2)c1=O,-1,0,-26,2,-11,29*,4
COc1cc(/C=C(\C#N)c2nc3ccccc3[nH]2)ccc1Oc1ccc([N+](=O)[O-])cn1,0,3,-18,9,-3,33*,18
COc1ccc(/C=C2/CCCC(CN(C)C)C2=O)cc1 (configuration not stated),-2,1,-6,-3,16,0,.
Cc1ccc(-c2cc(C(=O)Nc3ccc(S(=O)(=O)Nc4cc(C)on4)cc3)c3ccccc3n2)c(C)c1,5,4,8,11,-5,43*,65*
CN(C(=O)COC(=O)c1ccc(Cl)s1)C1(C#N)CCCCC1,-1,-1,1,-1,2,-6,.
COc1ccc(CCn2c(-c3ccc(F)cc3)nc3c(c(=O)c4ccccc4n3C)c2=O)cc1OC,5,3,-28,-15,31,16,.
CC(=O)N1CCOc2ccc(S(=O)(=O)NCCc3ccc(S(N)(=O)=O)cc3)cc21,-1,0,2,6,1,-1,.
COc1ccc(N2C(=O)/C(=C\c3ccco3)N=C2SCC(=O)NC(C)(C)C)cc1Cl,3,3,-15,1,-6,31*,12
N#Cc1cccn1-c1nccc(-c2cccs2)n1,-2,-1,-4,-9,5,-1,.
NC(CSC1(c2cccc3ccccc23)c2ccccc2-c2ccccc21)C(=O)O (configuration not stated),1,2,17,0,35,42*,64*
Cc1c(-c2cccc(Cl)c2)nc2ccccc2c1C(=O)OC/C(O)=C(\C#N)c1nc2ccccc2[nH]1,2,3,12,12,2,70*,-1
CC(=O)C1=CCC(c2ccccc2)N(S(=O)(=O)c2cccc(C)c2)C1 (configuration not stated),-2,-1,4,.,-7,-10,.
COc1ccc(N2CCN(C(=O)COC(=O)CCc3ccccc3)CC2)cc1,13,0,2,-7,1,-6,.
O=C(Cc1ccc(Cl)cc1)Nc1ccc(Br)cc1,-2,1,0,-4,1,-2,.
O=C(OCC(=O)N1CCN(c2ccccc2)CC1)c1nc(Cl)ccc1Cl,-2,-1,4,-8,-1,-4,.

# Screening results as filed in PubChem BioAssay.
